Bioassay records as filed in PubChem BioAssay.
Hits are enriched below; roughly 2.7% of the tested compounds scored in any of these assays.
MC4R antag cAMP: antagonists of human melanocortin 4 receptor (MC4R); P32245; MC4R-expressing cells, MTII-stimulated cAMP, LANCE TR-FRET; inhibition, % at 6.5 µM; hit rate 0.48% among 360,000; AID 540295;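 active means inhibition above its plate's cutoff, the mean of tested wells on that plate plus 3 SD, cut at about 29% in these data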;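 further: 0% = Melanotan II alone and 100% = Melanotan II plus saturating MCL0020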
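Material – human MC4R-expressing U2OS cells · Repeats – no replicates · Detection – TR-FRET with Eu-cAMP and labeled anti-cAMP, 671 nm · Times – compound 30 min, challenge 1 h, detection 1 h · Compound – single nominal compound dose of 6.5 µM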
NR2E3 ag-1: NR2E3 (human) agonism; GST-NR2E3/biotin-RetCOR TR-FRET, 1536-well; inhibition of corepressor binding, % at 4.78 µM; hit rate 0.12% among 320,000; AID 2300; Q9Y5X4;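 active means percent inhibition above the cutoff of mean plus 3 SD of all tested compounds, set per screening campaign, cut at about 20% in these data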;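 further: 0% = DMSO wells and 100% = biotin wells as full block of FRET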
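Format: 1536-well format; test system: GST-NR2E3 and biotin-RetCOR proteins; read-out basis: percent inhibition of TR-FRET ratio; timing: 5 h incubation at 4 °C; detection: time-resolved FRET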
NR1D1 modulator: modulators of human Rev-erb alpha DNA binding. hit rate 0.79% among 370,000. P20393. AID 1259318. activity, % at 10 µM. Rev-erbα–FITC-DNA binding, fluorescence polarization, 90 min;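 active means activity above about 14%, limit read from the data; passing the limit was not always enough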;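 further: 0% = DMSO wells with 35 nM protein and 100% = DMSO wells with 750 nM protein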
Target sequence (P20393 whole entry, looked up): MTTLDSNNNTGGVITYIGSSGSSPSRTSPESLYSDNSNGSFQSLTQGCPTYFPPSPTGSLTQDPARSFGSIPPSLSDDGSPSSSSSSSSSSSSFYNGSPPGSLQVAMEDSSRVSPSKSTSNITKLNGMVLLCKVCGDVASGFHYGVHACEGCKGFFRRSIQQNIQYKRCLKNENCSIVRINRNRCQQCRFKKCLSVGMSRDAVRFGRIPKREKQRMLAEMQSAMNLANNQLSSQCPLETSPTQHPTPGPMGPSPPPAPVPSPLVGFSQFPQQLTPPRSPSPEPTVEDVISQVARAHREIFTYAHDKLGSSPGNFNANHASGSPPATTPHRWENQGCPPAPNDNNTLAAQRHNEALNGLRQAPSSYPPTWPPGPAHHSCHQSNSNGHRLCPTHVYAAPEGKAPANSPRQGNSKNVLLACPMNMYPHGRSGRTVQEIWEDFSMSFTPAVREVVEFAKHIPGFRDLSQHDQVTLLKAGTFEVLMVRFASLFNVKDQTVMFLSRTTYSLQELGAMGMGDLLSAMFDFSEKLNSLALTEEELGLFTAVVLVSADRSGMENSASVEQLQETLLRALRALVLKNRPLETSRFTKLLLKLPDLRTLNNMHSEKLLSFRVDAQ
NR2E3 ag-2: human photoreceptor-specific nuclear receptor agonism. Q9Y5X4. CHO-S Gal4-NCOR/VP16-NR2E3 two-hybrid, luciferase. inhibition of corepressor binding, % at 3.98 µM. hit rate 0.35% among 360,000;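 active means inhibition above the mean of all tested compounds plus 3 SD, cut at about 70% in these data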;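 further: 0% = DMSO with NR2E3 transfected cells and 100% = cells lacking NR2E3 construct; higher means lower luciferase signal from less NR2E3 corepressor binding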
PG9 Ab binder: small molecules binding HIV-1 gp120 antibody PG9. inhibition, % at 6.7 µM. hit rate 0.43% among 360,000. TR-FRET gp120-PG9 antibody binding. AID 624416; in the data active means inhibition above about 8.5%
MC4R barr agon: agonists of human melanocortin 4 receptor (MC4R) beta-arrestin; P32245; U2OS MC4R beta-arrestin complementation, luminescence; percent of melanotan II response, DMSO zero; activation, % at 8.9 µM; hit rate 0.98% among 360,000;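 active means activation above a per-plate cutoff, the mean activation of sample wells on that plate plus 3 SD, cut at about 8% in these data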
NR1D1 mod conf: confirmation of modulators of human Rev-erb alpha DNA binding | hit rate 61% among 3,000 | Rev-erb alpha FITC-DNA binding, fluorescence polarization, 90 min | activation, % at 25 µM | shares compounds with NR1D1 modulator;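 active means activation at or above a set limit, or at least 3 SD above the negative control mean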;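 further: 0% = 35 nM protein with DMSO and 100% = 750 nM protein high control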
RORg DNA counter: RORgamma DNA-binding activity, dose-response counter-screen; purified RORgamma protein-FITC-DNA binding, fluorescence polarization; hit rate 8% among 910; IC50, µM; shares compounds with NR1D1 modulator; AID 1259320;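 active means Compounds whose fitted half-maximal concentration for disrupting protein-DNA binding is below 10 micromolar; the record names Rev-erb in its text, so the target is in doubt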
* marks the source's active call; other numbers are inactive results; i = inactive; · = not tested or not shown.

SMILES	MC4R antag cAMP	NR2E3 ag-1	NR1D1 modulator	NR2E3 ag-2	PG9 Ab binder	MC4R barr agon	NR1D1 mod conf	others
CCCn1nnc(NC(=O)c2sc3ccccc3c2Cl)n1	5	7	-3	-56	5	0	·
CC(C)(C)NC(=O)c1cc2c(ccc3ccccc32)oc1=O	22	0	37*	2	0	0	25*
CCOC(=O)c1sc(NC(=O)C(C)C)c(C#N)c1C	11	-2	47*	-6	3	0	26*
CCOc1cc(NC(=S)NCC2CCCO2)c(OCC)cc1NC(=O)c1ccc(OC)cc1 (centres undefined)	7	-2	-3	-6	-2	-1	·
C#CCOCCOCCOCCNc1nc(N2CCN(C(=O)CCCCCCCCCCNC(=O)[C@@H](CCSC)n3cc(CCO)nn3)CC2)nc(N2CCN(C(=O)CCCCCCCCCCNC(=O)[C@H]([C@@H](C)CC)n3cc(CCCCCN)nn3)CC2)n1	·	1	·	·	·	·	·
COc1cccc(C(=O)NC2CCN(CC(=O)NCc3ccccc3F)CC2)c1	5	1	5	-14	-1	-2	·
CCOC(=O)c1cc(-c2cccc(C(F)(F)F)c2)nc2nc(SC)[nH]c(=O)c12	13	3	2	-32	-1	-2	·
COc1ccccc1-c1ccc2c(c1)C(C)(Cc1cc(Cl)ccc1C(F)(F)F)C(=O)N2 (centres undefined)	10	·	43*	17	0	0	62*	RORg DNA counter=i
COc1ccccc1N1N=C(C(=O)c2ccccc2)C2C(=O)N(c3ccc(Br)cc3)C(=O)C21 (centres undefined)	10	0	29*	11	0	0	31*	RORg DNA counter=>40
COc1ccc(N=Cc2c(O)n(-c3cccc(C)n3)c(=O)c3ccccc23)c(OC)c1	1	2	53*	12	0	0	9
Cc1cc(N2CCCC2)ccc1/C=C1\NC(=S)N(C)C1=O	7	-7	30*	-30	-13	2	50*	RORg DNA counter=>40
COc1ccc(-c2cc(C(F)(F)F)n3ncc(C(=O)NCC4CCCO4)c3n2)cc1OC (centres undefined)	6	2	28*	7	0	3	31*
CC1(C)CC[C@]2(C(=O)O[C@@H]3O[C@H](CO)[C@@H](O)[C@H](O)[C@H]3O)CC[C@]3(C)C(=CCC4[C@@]5(C)CC[C@H](O[C@@H]6O[C@H](C(=O)O)[C@@H](O[C@H]7OC[C@@H](O)[C@@H](O)[C@@H]7O)[C@H](O)[C@H]6O)C(C)(C)C5CC[C@]43C)[C@@H]2C1 (some centres undefined)	4	·	-8	-13	-1	-3	·
CC(C)CC1NC(=O)c2ccccc2-n2c1nc1ccc(Cl)cc1c2=O (centres undefined)	·	·	9	·	-2	·	·
Cc1ccc(CNC(=O)c2nnn(CC(=O)Nc3cc(C)cc(C)c3)c2N)cc1	-7	6	24*	7	0	-1	21*
COc1ccc(NC(=O)CSc2cc(C(=O)c3nccn3C)c3ccccc3n2)cc1	5	3	0	-4	-4	-1	·
Cc1c(/C=N\NC(=O)C2(C)CC2(Cl)Cl)cnn1C (centres undefined)	-2	-2	0	-19	-2	-1	·
CCC(=O)c1ccc(OCc2ccc(C(=O)c3ccccc3)cc2)cc1	10	2	70*	-10	1	0	149*	RORg DNA counter=>40
CCOc1cc(CNc2ccc3c(c2)OCCO3)cc(Br)c1OC	-23	3	4	46	-1	-2	·
CC1CN(S(=O)(=O)c2ccc(C(=O)NC3CCCCC3)cc2)CC(C)O1 (centres undefined)	-4	·	5	-7	0	0	·
COc1ccc(NC(=O)c2sc3ncnc(N4CCN(c5ccccn5)CC4)c3c2C)cc1Cl	4	-1	28*	-4	0	3	20*
O=C(CCCOC(=O)c1cccnc1Cl)c1ccc(Br)cc1	3	·	-4	23	-3	0	·
CC1=Nc2cc(C(=O)N3CCCCC3)ccc2Sc2ccc(C)cc21	5	-3	4	30	0	-1	·
CCOC(=O)c1ccc(NC(=O)Cn2ncc(Cl)c(Cl)c2=O)cc1	18	-1	-12	43	-2	-3	·
CCN1/C(=C/C=C/c2sc3ccccc3[n+]2CC)Sc2ccccc21	-11	1	·	20	·	2	·
